Data from PubChem BioAssay AID623894 (Johns Hopkins Ion Channel Center, 2012).
Several values for one entry are separate records, joined by “and”; a condition that tells them apart may be missing. Equal entries are not always repeated. Activity calls are given as the source filed them.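 Rule for the calls: active = peak inhibition above 30% of the KCNK3 potassium channel at some dose, plus a fitted dose response curve; inactive = no inhibition at any dose, or no fitted curve.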

molecular target: Potassium channel subfamily K member 3 (Rattus norvegicus) (UniProt O54912); assay: KCNK3 potassium channel inhibitors, SAR follow-up, selectivity assay for KCNK9 inhibitor project, cell-based, FluxOR thallium flux, CRC set 3 (AID 623894); details: KCNK3-expressing cell line, FluxOR thallium flux fluorescence
Sequence (O54912 whole entry, looked up): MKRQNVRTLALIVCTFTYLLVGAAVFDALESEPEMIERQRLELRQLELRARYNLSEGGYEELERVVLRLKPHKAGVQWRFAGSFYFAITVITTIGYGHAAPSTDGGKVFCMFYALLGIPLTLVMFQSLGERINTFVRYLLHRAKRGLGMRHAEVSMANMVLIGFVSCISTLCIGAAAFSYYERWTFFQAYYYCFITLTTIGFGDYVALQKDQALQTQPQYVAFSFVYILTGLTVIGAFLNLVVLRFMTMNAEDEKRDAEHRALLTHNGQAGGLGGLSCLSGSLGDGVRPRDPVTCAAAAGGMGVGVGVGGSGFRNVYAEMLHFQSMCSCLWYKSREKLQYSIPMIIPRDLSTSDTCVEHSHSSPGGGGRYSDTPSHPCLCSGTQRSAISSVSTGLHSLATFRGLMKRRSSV
In short: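 Test system: tetracycline-induced KCNK3 CHO cells; Incubation: dye loading 90 min, compound exposure 20 min, room temperature, dark; Signal: kinetic thallium-flux fluorescence with FluxOR dye, 110 s post-stimulus.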

Q: How did the IC50 turn out when `COc1ccc(CC(=O)NCc2ccccc2-c2ccccc2C(=O)NCc2ccc(F)cc2F)cc1` was run?
A: The IC50 was 201 nM.

Q: How did the IC50 turn out when `COc1cccc(CCSc2nnc(-c3ccco3)n2C(C)C2CC3CCC2C3)c1` (configuration not stated) was run?
A: The IC50 was 893 nM.

Q: `CC(C1CC2CCC1C2)n1c(SCCc2ccccn2)nnc1-c1ccco1` (configuration not stated) was tested. Which IC50 did it give?
A: Its IC50 is 1860 nM.

Q: With `COc1ccc(C(=O)CCSc2nnc(-c3ccco3)n2C(C)C2CC3CCC2C3)cc1OC` (configuration not stated) as the compound, how does the IC50 read?
A: The IC50 was 322 nM.

Q: With `CC(C1CC2CCC1C2)n1c(-c2ccco2)nn(CCc2ccncc2)c1=S` (configuration not stated) as the compound, how does the IC50 read?
A: The IC50 was 4720 nM.

Q: Which IC50 does the source give for `CC(C1C[C@H]2CCC1C2)n1c(-c2ccsc2)n[nH]c1=S` (some centres not stated) here?
A: Its IC50 is 10700 nM.

Q: For `C[C@@H]([C@@H]1CC2CC[C@H]1C2)n1c(-c2ccco2)n[nH]c1=S`, which IC50 is on record?
A: Its IC50 is 818 nM and 6590 nM.

Q: With `COc1ccc(CSc2nnc(-c3ccco3)n2C(C)C2CC3CCC2C3)cc1OC` (configuration not stated) as the compound, how does the IC50 read?
A: The IC50 was 2190 nM.

Q: `COc1cccc(-c2n[nH]c(=S)n2[C@H](C)C2CCCCC2)c1` was tested. Which IC50 did it give?
A: Its IC50 is 12400 nM.

Q: How did the IC50 turn out when `C[C@H]([C@@H]1CC2CC[C@H]1C2)n1c(-c2ccco2)n[nH]c1=S` was run?
A: Its IC50 is 159 nM.

Q: `CC(C1CC2CCC1C2)n1c(SCCc2cccc(O)c2)nnc1-c1ccco1` (configuration not stated) was tested. Which IC50 did it give?
A: Its IC50 is 1660 nM.

Q: With `CC(C1CC2CCC1C2)n1c(SCC(=O)N2CCN(C)CC2)nnc1-c1ccco1` (configuration not stated) as the compound, how does the IC50 read?
A: The IC50 was 24800 nM.

Q: With `COc1cccc(-c2n[nH]c(=S)n2[C@H](C)[C@@H]2CC3CC[C@H]2C3)c1` as the compound, how does the IC50 read?
A: The IC50 was 1100 nM.

Q: `C[C@H](C1CCCCC1)n1c(-c2ccccc2F)n[nH]c1=S` was tested. Which IC50 did it give?
A: The IC50 was 5880 nM.

Q: Which IC50 does the source give for `C[C@H](C1CCCCC1)n1c(-c2ccsc2)n[nH]c1=S` here?
A: Its IC50 is 6030 nM.

Q: `COc1cccc(-c2nnc(SSc3nnc(-c4cccc(OC)c4)n3C(C)C3CC4CCC3C4)n2C(C)C2CC3CCC2C3)c1` (configuration not stated) was tested. Which IC50 did it give?
A: The IC50 was 1740 nM.

Q: How did the IC50 turn out when `COc1ccc(NC(=O)CSc2nnc(-c3ccco3)n2C(C)C2CC3CCC2C3)cc1OC` (configuration not stated) was run?
A: The IC50 was 30300 nM.

Q: Which IC50 does the source give for `C[C@H]([C@@H]1CC2CC[C@H]1C2)n1c(-c2ccccc2F)n[nH]c1=S` here?
A: Its IC50 is 121 nM.

Q: Which IC50 does the source give for `CC([C@@H]1CC2CC[C@H]1C2)n1c(-c2ccsc2)n[nH]c1=S` (some centres not stated) here?
A: The IC50 was 1170 nM.

same assay, conditions: KCNK3-expressing cell line, FluxOR thallium flux fluorescence; at 30 µM (top of the series)

Q: For `CC(C1CC2CCC1C2)n1c(N)nnc1-c1ccco1` (configuration not stated), which “flux ratio, lower = inhibition” value is on record?
A: Its value is “inactive”.

Q: Which “flux ratio, lower = inhibition” value does the source give for `CC(C1CCN(C)CC1)n1c(-c2ccco2)n[nH]c1=S` (configuration not stated) here?
A: Its value is “inactive”.

Q: For `CC(C1CC2CCC1C2)n1c(SCCN2CCOCC2)nnc1-c1ccco1` (configuration not stated), which “flux ratio, lower = inhibition” value is on record?
A: The value was “inactive”.
